14 molecules from ChEMBL document CHEMBL2331356, “Synthesis of gatifloxacin derivatives and their biological activities against Mycobacterium leprae and Mycobacterium tuberculosis” (Bioorg Med Chem, 2013) can be followed below.

Each structure is given as a SMILES string. Values after ≈ are worked out from the molar mass of the structure shown. Active and inactive are the calls of the source. The calls are words filed in the database; no cut-off is given here.

Experiment [1] relates to Mycobacterium tuberculosis. The experiment is described as follows: Antimicrobial activity against Mycobacterium tuberculosis H37Rv assessed as drug concentration causing =<1% […] bacterial growth incubated for 21 to 30 days by proportion method. The format is functional. The method, boiled down:
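H37Rv grown on Löwenstein-Jensen medium; 10³ and 10⁵ CFU spread on 7H11 agar with 10% OADC containing serial twofold compound dilutions. Colonies counted after 21–30 days at 37 °C. […] Compounds dissolved in DMSO or NaOH.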

For experiment [2], the system named is Mycobacterium leprae [G89C].
Experiment [3] deals with Mycobacterium leprae. The experiment is described as follows: Inhibition of Mycobacterium leprae DNA gyrase GyrA/GyrB assessed as reduction of enzyme supercoiling activity using relaxed pBR322 DNA substrate incubated for 2 hrs at 30 degC by ethidium bromide based gel electrophoresis.
In experiment [4] the target is DNA gyrase subunit A/DNA gyrase subunit B (Mycobacterium tuberculosis (strain ATCC 25618 / H37Rv), UniProt P9WG45+P9WG47). The experiment is described as follows: Inhibition of Mycobacterium tuberculosis DNA gyrase GyrA/GyrB assessed as reduction of enzyme supercoiling activity using relaxed pBR322 DNA substrate incubated for 1 hr at 37 degC by ethidium bromide based gel electrophoresis.

Experiment [5] deals with Mycobacterium leprae. As to the kind of experiment: Inhibition of Mycobacterium leprae wild type DNA gyrase GyrA/GyrB-mediated DNA cleavable complex formation assessed as compound concentration inducing 25% DNA cleavage using relaxed pBR322 DNA substrate incubated for 1 hr at 30 degC by agarose gel electrophoresis.
In experiment [6] the test system is Mycobacterium leprae [A91V]. The experiment is described as follows: Inhibition of Mycobacterium leprae […] DNA gyrase GyrA/GyrB A91V mutant-mediated DNA cleavable complex formation assessed as compound concentration inducing 25% DNA cleavage using relaxed pBR322 DNA substrate incubated for 1 hr at 30 degC by agarose gel electrophoresis.

Broadly, the MIC is the lowest concentration that inhibits growth of the organism. Broadly, the IC50 is the concentration that inhibits the measured activity by half. As for `COc1c(N2CCNC(C(=O)O)C2)c(F)cc2c(=O)c(C(=O)O)cn(C3CC3)c12` (stereo not drawn), the MIC in experiment [1] was 16 µg/mL (≈ 39.5 µM). Moreover, in experiment [2], the CC25 entry was “inactive”. In addition, the IC50 in the experiment with Mycobacterium leprae [3] was 20 µg/mL (≈ 49.3 µM); in experiment [4] it was 39.5 µM. For the same molecule, in the experiment with Mycobacterium leprae [5], the CC25 was determined as 27 µg/mL (≈ 66.6 µM).

As for `CCN(CC)C(=O)OCC1CN(c2c(F)cc3c(=O)c(C(=O)O)cn(C4CC4)c3c2OC)CCN1` (stereo not drawn), the MIC in experiment [1] was 32 µg/mL (≈ 65.2 µM). Also, in experiment [2], the CC25 result was “inactive”. The results for the IC50 (with Mycobacterium leprae [3]; in experiment [4]) were 20 µg/mL (≈ 40.8 µM) and 102 µM, respectively. In the experiment on Mycobacterium leprae [5], the CC25 is 60 µg/mL (≈ 122 µM).

Turning to `CCN1CCN(c2c(F)cc3c(=O)c(C(=O)O)cn(C4CC4)c3c2OC)CC1C(=O)O` (stereo not drawn), in experiment [1], the MIC amounted to 32 µg/mL (≈ 73.8 µM). In addition, the CC25 entry in experiment [2] was “inactive”. Also, the IC50 is 55 µg/mL (≈ 127 µM) in the experiment on Mycobacterium leprae [3] and 201 µM in experiment [4]. The CC25 in the experiment with Mycobacterium leprae [5] was more than 240 µg/mL.

With `CCN(CC)C(=O)OCC1CN(c2cc3c(cc2F)c(=O)c(C(=O)O)cn3C2CC2)CCN1` (stereo not drawn), in experiment [1], the MIC is 128 µg/mL (≈ 278 µM). Further, the CC25 entry in experiment [2] and in experiment [6] was “inactive” throughout. For the same molecule, the IC50 in the experiment with Mycobacterium leprae [3] was 118 µg/mL (≈ 256 µM); in experiment [4], 575 µM. The CC25 in the experiment with Mycobacterium leprae [5] was more than 240 µg/mL.

Take `COc1c(N2CCNC(C)C2)c(F)cc2c(=O)c(C(=O)O)cn(C3CC3)c12` (stereo not drawn) [GATIFLOXACIN]: the MIC in experiment [1] was determined as 0.125 µg/mL (≈ 0.333 µM). Also, the CC25 result in experiment [2] is “inactive”. Besides, the IC50 was 3 µg/mL (≈ 7.99 µM) in the experiment with Mycobacterium leprae [3] and 7.99 µM in experiment [4]. Moreover, in the experiment with Mycobacterium leprae [5], the CC25 worked out at 1 µg/mL (≈ 2.66 µM).

`O=C(O)c1cn(C2CC2)c2cc(N3CCNCC3)c(F)cc2c1=O` [CIPROFLOXACIN]: the MIC in experiment [1] was 0.5 µg/mL (≈ 1.51 µM). In addition, the CC25 entry in experiment [2] is “inactive”. Also, in the experiment with Mycobacterium leprae [3], the IC50 turned out to be 2 µg/mL (≈ 6.04 µM).

As to `CCN1CCN(c2cc3c(cc2F)c(=O)c(C(=O)O)cn3C2CC2)CC1C(=O)O` (stereo not drawn), the MIC in experiment [1] was 32 µg/mL (≈ 79.3 µM). Also, the CC25 entry in experiment [2] and in experiment [6] was “inactive” in each case. Further, the IC50 was 35 µg/mL (≈ 86.8 µM) with Mycobacterium leprae [3] and 119 µM in experiment [4]. Also, in the experiment on Mycobacterium leprae [5], the CC25 is more than 240 µg/mL.

Regarding `CCOC(=O)C1CN(c2c(F)cc3c(=O)c(C(=O)O)cn(C4CC4)c3c2OC)CCN1` (stereo not drawn), in experiment [1], the MIC was more than 32 µg/mL. For the same molecule, the CC25 result in experiment [2] is “inactive”. For the same molecule, the IC50 with Mycobacterium leprae [3] was 17 µg/mL (≈ 39.2 µM); in experiment [4] it was 48.5 µM. In addition, the CC25 in the experiment with Mycobacterium leprae [5] turned out to be 80 µg/mL (≈ 185 µM).

As to `O=C(O)c1cn(C2CC2)c2cc(N3CCNC(C(=O)O)C3)c(F)cc2c1=O` (stereo not drawn), the MIC in experiment [1] was 32 µg/mL (≈ 85.3 µM). Also, in experiment [2], the CC25 result was “inactive”. Besides, the IC50 in the experiment on Mycobacterium leprae [3] is 30 µg/mL (≈ 79.9 µM); in experiment [4] it was 53.3 µM. In the experiment on Mycobacterium leprae [5], the CC25 came out at 30 µg/mL (≈ 79.9 µM).

With `CCCCNC(=O)OCC1CN(c2cc3c(cc2F)c(=O)c(C(=O)O)cn3C2CC2)CCN1` (stereo not drawn), the MIC in experiment [1] was found to be 16 µg/mL (≈ 34.7 µM). Further, the CC25 result in experiment [2] and in experiment [6] was “inactive” throughout. Also, the values for the IC50 (with Mycobacterium leprae [3]; in experiment [4]) were 22 µg/mL (≈ 47.8 µM) and 65.1 µM, respectively. Further, the CC25 in the experiment on Mycobacterium leprae [5] came to 30 µg/mL (≈ 65.1 µM).

Turning to `CC1COc2c(N3CCN(C)CC3)c(F)cc3c(=O)c(C(=O)O)cn1c23` (stereo not drawn) [OFLOXACIN], the MIC in experiment [1] stood at 1 µg/mL (≈ 2.77 µM). The CC25 entry in experiment [2] was “inactive”. The values for the IC50 (with Mycobacterium leprae [3]; in experiment [4]) were 8 µg/mL (≈ 22.1 µM) and 16.6 µM, respectively. Also, the CC25 in the experiment with Mycobacterium leprae [5] was determined as 10 µg/mL (≈ 27.7 µM).

Turning to `COc1c(N2C[C@@H]3CCCN[C@@H]3C2)c(F)cc2c(=O)c(C(=O)O)cn(C3CC3)c12` [MOXIFLOXACIN], in experiment [1], the MIC was 0.5 µg/mL (≈ 1.25 µM). In addition, in experiment [2], the CC25 entry was “inactive”.

Regarding `CCCCNC(=O)OCC1CN(c2c(F)cc3c(=O)c(C(=O)O)cn(C4CC4)c3c2OC)CCN1` (stereo not drawn), in experiment [1], the MIC was 8 µg/mL (≈ 16.3 µM). For the same molecule, the CC25 result in experiment [2] is “inactive”. For the same molecule, the figures for the IC50 (in the experiment on Mycobacterium leprae [3]; in experiment [4]) were 10 µg/mL (≈ 20.4 µM) and 34.7 µM, respectively. For the same molecule, the CC25 in the experiment with Mycobacterium leprae [5] was found to be 10 µg/mL (≈ 20.4 µM).

For `CCOC(=O)C1CN(c2cc3c(cc2F)c(=O)c(C(=O)O)cn3C2CC2)CCN1` (stereo not drawn), the minimal inhibitory concentration (MIC) in experiment [1] was found to be 4 µg/mL (≈ 9.92 µM). Further, the CC25 entry in experiment [2] is “inactive”. In addition, the IC50 with Mycobacterium leprae [3] is 20 µg/mL (≈ 49.6 µM); in experiment [4], 66.9 µM. The CC25 in the experiment on Mycobacterium leprae [5] was 20 µg/mL (≈ 49.6 µM).
